For test [1], the species on record is Homo sapiens. Description: Inhibition of chymotrypsin-like activity of human 20S immunoproteasome using Suc-LLVY-AMC as substrate at 1 uM after 90 mins by fluorescence assay.
Another test relates to Proteasome. Description: Inhibition of chymotrypsin-like activity of constitutive proteasome (unknown origin) using Suc-LLVY-AMC as substrate at 5 uM after 90 mins by fluorescence assay. Format: subcellular. Particulars: Homo sapiens. An outline of the steps:
(§1)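 Purified human 20S immunoproteasome or constitutive proteasome, 2-fold diluted in 20 mM Tris/Cl pH 8.0, 0.5 mM EDTA, 0.035% SDS, at 50 ng/well. The enzyme was preincubated with compound (5 µM, from DMSO) for 90 min at room temperature. Then 100 µM Suc-LLVY-AMC was added and AMC fluorescence (Ex 360/Em 460) was read for 90 min. […] Run in triplicate.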

The species named for test [2] is Homo sapiens. Description: Inhibition of chymotrypsin-like activity of human 20S immunoproteasome using Suc-LLVY-AMC as substrate at 5 uM after 90 mins by fluorescence assay. An outline of the steps:
as §1

Test [3] can be described thus: Inhibition of chymotrypsin-like activity of human 20S immunoproteasome using Suc-LLVY-AMC as substrate after 90 mins by fluorescence assay.

pIC50: −log10 of the molar value. Residues, ends and D or L forms follow the SMILES beside them. *: point of attachment. Fmoc = O=C(OCC1c2ccccc2-c2ccccc21)*

The compound `CC[C@H](C)[C@H](NC(=O)[C@H]([C@@H](C)CC)N(C)C(C)=O)C(=O)N[C@H](C(=O)N[C@@H](CC(C)C)C(=O)[C@@]1(C)CO1)[C@@H](C)O` displayed an inhibition in the test listed under Homo sapiens [1] of 100%.

With `Cc1cccc(Nc2ccccc2C(=O)N[C@H](CC[S@+](C)[O-])C(=O)N[C@H](C)c2ccc(F)cc2)c1C`, the inhibition came out at 33% with Proteasome and 31% in the test listed under Homo sapiens [2].

Regarding `O=C(C[C@@H]1CCN(CC2CC2)C[C@@H]1[C@H]1CC(c2ccccc2Cl)=NO1)NCCc1ccccn1`, the inhibition in the test on Proteasome is 14%; in the test filed under Homo sapiens [2], 13%.

Turning to `NC(=O)CC[C@H](NC(=O)[C@H](Cc1cnc[nH]1)NC(=O)OCC1c2ccccc2-c2ccccc21)C(=O)N1CCC[C@H]1C(=O)O` (Fmoc-His-Gln-Pro-OH), the inhibition in the test on Proteasome was found to be 24%; in the test filed under Homo sapiens [2], 35%.

As to `CCCCc1ccc2nc(-c3ccc(OC)cc3)cc(C(=O)NC[C@@H](C)C(=O)N3CCC[C@@H]3CO)c2c1`, the inhibition in the test on Proteasome came to 2%; in the test listed under Homo sapiens [2], 21%.

In the case of `CCC[C@H]1C[C@H](C(=O)N[C@@H]([C@@H]2O[C@H](SC)[C@@H](O)[C@@H](O)[C@@H]2O)[C@@H](C)O)N(C)C1`, the inhibition came out at 2% with Proteasome and 36% in the test filed under Homo sapiens [2]. The compound further had a pIC50 in test [3] of 4.66.

Consider `Cc1ccc(-c2cc(C(=O)NC[C@@H]3CCCO3)c3cc(CNS(=O)(=O)c4cccc(Cl)c4)ccc3n2)o1`, for which the inhibition in the test with Proteasome was 20%; in the test listed under Homo sapiens [2] it was 85%. The compound further showed a pIC50 in test [3] of 5.77.

For `O=C1CN(/N=C/c2ccc(-c3ccc(Cl)cc3)o2)C(=O)N1CCCCN1CCN(C[C@@H](O)c2ccccc2)CC1`, the values for the inhibition in the test with Proteasome and in the test listed under Homo sapiens [2] were 16% and 25%, respectively.

`CC[C@@H](NC(=O)[C@@H](CC(C)C)NC(=O)OCc1ccccc1)C(=O)C(=O)NCCCN1CCOCC1`: the inhibition in the test with Proteasome worked out at 6%; in the test filed under Homo sapiens [2], 14%.

`Cc1ccc(CSC[C@@H](NC(=O)c2cc(-c3ccccc3)nc3ccccc23)C(=O)NCCCN2CCCC2=O)cc1`: the inhibition came to 15% with Proteasome and 62% in the test filed under Homo sapiens [2]. In addition, in test [3], the pIC50 is 5.31.

For orientation: inhibition means the share of the control response that was lost under treatment. Read a high inhibition as a response far below the control. What is called pIC50 is the IC50 on a negative log10 scale, so that one unit is a factor of ten.
